Assay results: ChEMBL document CHEMBL1687780, “Mutations in 23S rRNA at the peptidyl transferase center and their relationship to linezolid binding and cross-resistance” (2010)
In brackets after ≈: the same amount, converted by molar mass.

Experiments:
Assay type in all cases: functional
[1] = tested on: Mycolicibacterium smegmatis; test: Antibacterial activity against Mycobacterium smegmatis harboring 23S rRNA G2032C mutant after 24 generation times
In short: (§1)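 M. smegmatis SMR5 strains with one rRNA operon on a plasmid integrated at attB, grown in LB + 0.05% Tween 80 at 37°C to visible growth, diluted to OD600 0.02, and mixed 1:1 with 2-fold antibiotic dilutions. Tested ranges were linezolid 0.125–64 μg/ml and chloramphenicol, clindamycin, valnemulin 1–512 μg/ml. Incubation ran 37°C for 24 generation times of each strain. MIC was the lowest concentration with complete visual inhibition. Parent/wild-type controls were on each plate.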

[2] = tested on: Mycolicibacterium smegmatis; test: Antibacterial activity against Mycobacterium smegmatis harboring 23S rRNA C2612A mutant after 24 generation times; in short: as §1
[3] = tested on: Mycolicibacterium smegmatis; test: Antibacterial activity against Mycobacterium smegmatis harboring 23S rRNA A2503G mutant after 24 generation times; in short: as §1
[4] = tested on: Mycolicibacterium smegmatis; test: Antibacterial activity against Mycobacterium smegmatis SZ558 after 24 generation times; in short: as §1
[5] = tested on: Mycolicibacterium smegmatis; test: Antibacterial activity against Mycobacterium smegmatis harboring 23S rRNA C2055A mutant after 24 generation times; in short: as §1
[6] = tested on: Mycolicibacterium smegmatis; test: Antibacterial activity against Mycobacterium smegmatis harboring 23S rRNA G2032A mutant after 24 generation times; in short: as §1
[7] = tested on: Mycolicibacterium smegmatis; test: Antibacterial activity against wild type Mycobacterium smegmatis after 24 generation times; in short: as §1
[8] = tested on: Mycolicibacterium smegmatis; test: Antibacterial activity against Mycobacterium smegmatis harboring 23S rRNA U2504G mutant after 24 generation times; in short: as §1
[9] = tested on: Mycolicibacterium smegmatis; test: Antibacterial activity against Mycobacterium smegmatis harboring 23S rRNA A2572U1 mutant after 24 generation times; in short: as §1
[10] = tested on: Mycolicibacterium smegmatis; test: Antibacterial activity against Mycobacterium smegmatis harboring 23S rRNA A2058G mutant after 24 generation times; in short: as §1
[11] = tested on: Mycolicibacterium smegmatis; test: Antibacterial activity against Mycobacterium smegmatis harboring 23S rRNA C2499A2 mutant after 24 generation times; in short: as §1
[12] = tested on: Mycolicibacterium smegmatis; test: Antibacterial activity against Mycobacterium smegmatis harboring 23S rRNA G2505A mutant after 24 generation times; in short: as §1
[13] = tested on: Mycolicibacterium smegmatis; test: Antibacterial activity against Mycobacterium smegmatis harboring 23S rRNA C2055A, A2572U mutant after 24 generation times; in short: as §1
[14] = tested on: Mycolicibacterium smegmatis; test: Antibacterial activity against Mycobacterium smegmatis harboring 23S rRNA G2032A, U2504G mutant after 24 generation times; in short: as §1
[15] = tested on: Mycolicibacterium smegmatis; test: Antibacterial activity against Mycobacterium smegmatis harboring 23S rRNA C2499U mutant after 24 generation times; in short: as §1
[16] = tested on: Mycolicibacterium smegmatis; test: Antibacterial activity against Mycobacterium smegmatis harboring 23S rRNA A2453U mutant after 24 generation times; in short: as §1
[17] = tested on: Mycolicibacterium smegmatis; test: Antibacterial activity against Mycobacterium smegmatis harboring 23S rRNA G2576U mutant after 24 generation times; in short: as §1
[18] = tested on: Mycolicibacterium smegmatis; test: Antibacterial activity against Mycobacterium smegmatis harboring 23S rRNA C2055A, U2504G mutant after 24 generation times; in short: as §1
[19] = tested on: Mycolicibacterium smegmatis; test: Antibacterial activity against Mycobacterium smegmatis harboring 23S rRNA G2032A, C2499A mutant after 24 generation times; in short: as §1
[20] = tested on: Mycolicibacterium smegmatis; test: Antibacterial activity against Mycobacterium smegmatis harboring 23S rRNA C2571G mutant after 24 generation times; in short: as §1

Row | SMILES | MIC [1] [µg/mL] | MIC [2] [µg/mL] | MIC [3] [µg/mL] | MIC [4] [µg/mL] | MIC [5] [µg/mL] | MIC [6] [µg/mL] | MIC [7] [µg/mL] | MIC [8] [µg/mL] | MIC [9] [µg/mL] | MIC [10] [µg/mL] | MIC [11] [µg/mL] | MIC [12] [µg/mL] | MIC [13] [µg/mL] | MIC [14] [µg/mL] | MIC [15] [µg/mL] | MIC [16] [µg/mL] | MIC [17] [µg/mL] | MIC [18] [µg/mL] | MIC [19] [µg/mL] | MIC [20] [µg/mL]
1 | O=C(N[C@H](CO)[C@H](O)c1ccc([N+](=O)[O-])cc1)C(Cl)Cl [CHLORAMPHENICOL] | 32 (≈ 99 µM) | 64 (≈ 198 µM) | 128 (≈ 396 µM) | 32 (≈ 99 µM) | 32 (≈ 99 µM) | 32 (≈ 99 µM) | 32 (≈ 99 µM) | 512 (≈ 1580 µM) | 8 (≈ 24.8 µM) | 32 (≈ 99 µM) | 32 (≈ 99 µM) | 128 (≈ 396 µM) | 64 (≈ 198 µM) | 256 (≈ 792 µM) | 32 (≈ 99 µM) | 32 (≈ 99 µM) | 256 (≈ 792 µM) | 128 (≈ 396 µM) | 64 (≈ 198 µM) | 32 (≈ 99 µM)
2 | CCC[C@@H]1C[C@@H](C(=O)N[C@@H]([C@H]2O[C@H](SC)[C@H](O)[C@@H](O)[C@H]2O)[C@H](C)Cl)N(C)C1 [CLINDAMYCIN] | 128 (≈ 301 µM) | 16 (≈ 37.6 µM) | 8 (≈ 18.8 µM) | 16 (≈ 37.6 µM) | 32 (≈ 75.3 µM) | 32 (≈ 75.3 µM) | 16 (≈ 37.6 µM) | 16 (≈ 37.6 µM) | 16 (≈ 37.6 µM) | > 1030 | 16 (≈ 37.6 µM) | 16 (≈ 37.6 µM) | 512 (≈ 1200 µM) | 16 (≈ 37.6 µM) | 16 (≈ 37.6 µM) | 32 (≈ 75.3 µM) | 64 (≈ 151 µM) | 16 (≈ 37.6 µM) | 16 (≈ 37.6 µM) | 16 (≈ 37.6 µM)
3 | CC(=O)NC[C@H]1CN(c2ccc(N3CCOCC3)c(F)c2)C(=O)O1 [LINEZOLID] | 4 (≈ 11.9 µM) | 4 (≈ 11.9 µM) | 8 (≈ 23.7 µM) | 2 (≈ 5.93 µM) | 0.5 (≈ 1.48 µM) | 2 (≈ 5.93 µM) | 2 (≈ 5.93 µM) | 8 (≈ 23.7 µM) | 4 (≈ 11.9 µM) | 2 (≈ 5.93 µM) | 2 (≈ 5.93 µM) | 16 (≈ 47.4 µM) | 64 (≈ 190 µM) | 64 (≈ 190 µM) | 2 (≈ 5.93 µM) | 4 (≈ 11.9 µM) | 64 (≈ 190 µM) | 32 (≈ 94.9 µM) | 8 (≈ 23.7 µM) | 4 (≈ 11.9 µM)
4 | C=C[C@]1(C)C[C@@H](OC(=O)CSC(C)(C)CNC(=O)[C@H](N)C(C)C)[C@]2(C)[C@H](C)CC[C@]3(CCC(=O)[C@H]32)[C@@H](C)[C@@H]1O [VALNEMULIN] | 128 (≈ 227 µM) | 32 (≈ 56.7 µM) | 32 (≈ 56.7 µM) | 32 (≈ 56.7 µM) | 64 (≈ 113 µM) | 128 (≈ 227 µM) | 32 (≈ 56.7 µM) | 64 (≈ 113 µM) | 128 (≈ 227 µM) | 64 (≈ 113 µM) | 64 (≈ 113 µM) | 32 (≈ 56.7 µM) | 128 (≈ 227 µM) | 128 (≈ 227 µM) | 32 (≈ 56.7 µM) | 64 (≈ 113 µM) | 32 (≈ 56.7 µM) | 64 (≈ 113 µM) | 128 (≈ 227 µM) | 32 (≈ 56.7 µM)
